From ChEMBL document CHEMBL1773060, “Two-step synthesis of novel, bioactive derivatives of the ubiquitous cofactor nicotinamide adenine dinucleotide (NAD)” (J Med Chem, 2011)

target: T1, NAD-dependent protein deacetylase sirtuin-2 (Homo sapiens, UniProt Q8IXJ6); assay: Inhibition of human recombinant N-terminally His6-tagged SIRT2 after 4 hrs by homogeneous fluorescent deacetylase assay
T1 sequence (Q8IXJ6 whole entry): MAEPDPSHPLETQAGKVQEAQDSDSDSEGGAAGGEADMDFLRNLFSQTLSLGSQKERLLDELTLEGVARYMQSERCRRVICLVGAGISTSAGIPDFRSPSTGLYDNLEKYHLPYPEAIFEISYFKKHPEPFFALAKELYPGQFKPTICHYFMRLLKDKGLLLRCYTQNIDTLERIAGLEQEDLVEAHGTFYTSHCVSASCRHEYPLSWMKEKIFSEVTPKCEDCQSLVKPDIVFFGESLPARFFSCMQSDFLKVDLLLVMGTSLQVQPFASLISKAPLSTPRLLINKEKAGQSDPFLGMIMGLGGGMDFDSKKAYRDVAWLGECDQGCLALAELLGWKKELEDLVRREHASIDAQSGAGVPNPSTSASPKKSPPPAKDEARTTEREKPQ
Outline: (§1)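 Recombinant enzyme incubated with Z-(Ac)Lys-AMC (10.5 μM), NAD (500 μM) and inhibitor added from DMSO stock, 4 h at 37 °C. Enzyme amount set for 10–30% substrate conversion without inhibitor. Trypsin (1 mg/mL) plus nicotinamide (8 mM) added, 20 min at 37 °C. Fluorescence read at ex 390/em 460 nm. Inhibition calculated from remaining substrate versus no-inhibitor control. Run at least in duplicate.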

Q: Which IC50 does the source give for `NC(=O)c1ccc[n+]([C@@H]2O[C@H](COP(=O)([O-])OP(=O)(O)OC[C@H]3O[C@@H](n4c(-c5ccccc5)nc5c(N)ncnc54)[C@H](O)[C@@H]3O)[C@@H](O)[C@H]2O)c1` here?
A: 123 µM

Q: How did the IC50 turn out when `NC(=O)c1ccc[n+]([C@@H]2O[C@H](COP(=O)([O-])OP(=O)(O)OC[C@H]3O[C@@H](n4c(Br)nc5c(N)ncnc54)[C@H](O)[C@@H]3O)[C@@H](O)[C@H]2O)c1` was run?
A: 28 µM

Q: With `NC(=O)c1ccc[n+]([C@@H]2O[C@H](COP(=O)([O-])OP(=O)(O)OC[C@H]3O[C@@H](n4c(-c5ccc(Cl)cc5)nc5c(N)ncnc54)[C@H](O)[C@@H]3O)[C@@H](O)[C@H]2O)c1` as the compound, how does the IC50 read?
A: 35 µM

Q: For `Cc1ccc(-c2nc3c(N)ncnc3n2[C@@H]2O[C@H](COP(=O)(O)OP(=O)([O-])OC[C@H]3O[C@@H]([n+]4cccc(C(N)=O)c4)[C@H](O)[C@@H]3O)[C@@H](O)[C@H]2O)cc1`, which IC50 is on record?
A: 52 µM

Q: How did the IC50 turn out when `Nc1ncnc2c1nc(-c1ccccc1)n2[C@@H]1O[C@H](COP(=O)(O)O)[C@@H](O)[C@H]1O` was run?
A: 29 µM

Q: For `COc1ccc(-c2nc3c(N)ncnc3n2[C@@H]2O[C@H](COP(=O)(O)OP(=O)([O-])OC[C@H]3O[C@@H]([n+]4cccc(C(N)=O)c4)[C@H](O)[C@@H]3O)[C@@H](O)[C@H]2O)cc1`, which IC50 is on record?
A: 43 µM

target: T2, NAD-dependent protein deacetylase sirtuin-1 (Homo sapiens, UniProt Q96EB6); assay: Inhibition of human recombinant GST-tagged SIRT1 after 4 hrs by homogeneous fluorescent deacetylase assay; outline: as §1
T2 sequence (Q96EB6 whole entry): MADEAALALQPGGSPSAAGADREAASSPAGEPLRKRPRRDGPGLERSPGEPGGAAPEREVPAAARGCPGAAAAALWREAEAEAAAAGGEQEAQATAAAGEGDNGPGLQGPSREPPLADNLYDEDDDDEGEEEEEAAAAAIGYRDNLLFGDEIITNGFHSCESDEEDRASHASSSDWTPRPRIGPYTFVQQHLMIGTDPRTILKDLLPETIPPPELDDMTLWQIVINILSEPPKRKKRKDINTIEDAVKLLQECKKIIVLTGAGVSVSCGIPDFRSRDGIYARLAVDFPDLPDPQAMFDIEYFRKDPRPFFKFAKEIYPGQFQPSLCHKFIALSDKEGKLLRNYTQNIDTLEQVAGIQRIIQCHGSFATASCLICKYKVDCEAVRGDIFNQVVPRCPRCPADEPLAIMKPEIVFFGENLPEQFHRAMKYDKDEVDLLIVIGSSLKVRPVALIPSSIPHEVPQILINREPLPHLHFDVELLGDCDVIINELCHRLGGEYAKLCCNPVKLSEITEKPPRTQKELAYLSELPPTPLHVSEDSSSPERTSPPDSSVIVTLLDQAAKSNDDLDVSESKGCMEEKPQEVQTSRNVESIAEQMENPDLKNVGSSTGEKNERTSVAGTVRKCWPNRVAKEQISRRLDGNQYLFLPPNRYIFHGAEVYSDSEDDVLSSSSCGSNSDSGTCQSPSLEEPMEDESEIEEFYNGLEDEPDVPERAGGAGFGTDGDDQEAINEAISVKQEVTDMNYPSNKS

Q: `Nc1ncnc2c1nc(-c1ccccc1)n2[C@@H]1O[C@H](COP(=O)(O)O)[C@@H](O)[C@H]1O` was tested. Which IC50 did it give?
A: 31 µM
